ChEMBL document CHEMBL4020730, “Synthesis and biological evaluation of selective tubulin inhibitors as anti-trypanosomal agents” (Bioorg Med Chem, 2017)

How the values were obtained:
[1] = Cytotoxicity against mouse […] cells assessed as reduction in cell viability after 48 hrs by MTT assay; format: cell-based
Outline: (§1)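 Cells kept in RPMI1640 with 10% heat-inactivated FBS, L-glutamine, pyruvate and pen-strep at 37 °C, 5% CO2. 3000 cells per well seeded for 24 hrs, then given a range of compound concentrations (DMSO final ≤0.1%) for 48 hrs. 0.5 mg/ml MTT for 2 hrs at 37 °C, dye dissolved in DMSO, absorbance at 570 nm. Quadruplicates normalized and fitted to a dose-response curve.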

[2] = system: Trypanosoma brucei brucei; assay: Inhibition of tubulin polymerization in Trypanosoma brucei brucei Lister 427 incubated for 7 hrs by Western blot analysis
Outline: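 Parasites treated with 0.5% DMSO or different doses of compound for 7 hrs. Cells washed in TDB buffer pH 7.4, then lysed in Pipes pH 6.8 buffer with 0.2% Triton X-100 for 5 mins at 30 °C. Supernatant (soluble) and pellet (polymerized) fractions separated by centrifugation. Lysate from equal cell numbers run on 10% SDS-PAGE, western blot with TAT-1 tubulin antibody.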

[3] = Selectivity index, ratio of IC50 for HEK293 cells to IC50 for bloodstream form of Trypanosoma brucei brucei Lister 427; format: toxicity; conditions: human, read-out: Ratio IC50
[4] = system: Trypanosoma brucei brucei; assay: Anti-parasitic activity against bloodstream form of Trypanosoma brucei brucei Lister 427 after 48 hrs by MTS assay; format: functional; conditions: Lister 427, 48 h
Outline: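 Bloodstream-form parasites grown in HMI-9 with 10% FBS at 37 °C, 7.5% CO2. 5,000 cells per well exposed to a range of compound concentrations, 0.1% DMSO, for 48 hrs at 37 °C. MTS (5% PMS) then added for 3 hrs at 37 °C, formazan read at 490 nm. Quadruplicate data normalized and fitted to a dose-response curve for IC50.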

HEK293 = assay: Cytotoxicity against HEK293 cells assessed as reduction in cell viability after 48 hrs by MTT assay; format: cell-based; conditions: Homo sapiens, HEK293, 48 h; outline: as §1
[5] = Selectivity index, ratio of IC50 for mouse […] cells to IC50 for bloodstream form of Trypanosoma brucei brucei Lister 427; format: toxicity; conditions: read-out: Ratio IC50

SMILES | inhibition [2] | IC50 [4] [µM] | IC50 [1] [µM] | selectivity ratio [3] | IC50 (HEK293) [µM] | selectivity ratio [5]
CN(c1ccc(NC(=O)c2ccc(C#N)cc2)cc1OCc1ccc(C(F)(F)F)cc1)S(=O)(=O)Cc1ccccc1 | Dose-dependent effect | 0.07 | > 500 | > 7140 | > 500 | > 7140
CN(c1ccc(NC(=O)c2ccc(C(F)(F)F)cc2C(F)(F)F)cc1OCc1cccc(C(F)(F)F)c1)S(C)(=O)=O |  | 8.42 | > 500 | 10 | 80.6 | > 59
CCCCCCOc1cc(NC(=O)c2cc(C(F)(F)F)cc(C(F)(F)F)c2)ccc1N(C)S(=O)(=O)Cc1ccccc1 |  | 7.81 | 13.3 | 2 | 69.9 | 9
CCS(=O)(=O)N(C)c1ccc(NC(=O)c2ccc3c(c2)OCO3)cc1OCc1cccc(C#N)c1 |  | 23.5 | > 500 | > 21 | > 500 | > 21
CN(c1ccc(NC(=O)c2cc(C(F)(F)F)cc(C(F)(F)F)c2)cc1OCc1cccc(C(=N)N)c1)S(C)(=O)=O |  | > 50 | > 500 | > 10 | > 500 | > 10
CN(c1ccc(NC(=O)c2cc(C(F)(F)F)cc(C(F)(F)F)c2)cc1OCc1ccc(C(F)(F)F)cc1)S(=O)(=O)Cc1ccccc1 |  | 3.39 | > 500 | > 147 | 293 | 86
CN(c1ccc(NC(=O)c2ccc(C(F)(F)F)cc2C(F)(F)F)cc1OCc1ccccc1C(F)(F)F)S(C)(=O)=O |  | 13.3 | > 500 | 3 | 34.8 | > 38
CN(c1ccc(NC(=O)c2cc(C(F)(F)F)cc(C(F)(F)F)c2)cc1OCc1cccc(C(F)(F)F)c1)S(C)(=O)=O |  | 8.58 | > 500 | 6 | 54 | > 58
Cc1ccc(C(F)(F)F)cc1COc1cc(NC(=O)c2ccc(C(F)(F)F)cc2C(F)(F)F)ccc1N(C)S(C)(=O)=O |  | 13 | > 500 | 8 | 102 | > 38
CN(c1ccc(NC(=O)c2cc(C(F)(F)F)cc(C(F)(F)F)c2)cc1OCc1ccccc1C(F)(F)F)S(C)(=O)=O |  | 9.85 | > 500 | > 51 | > 500 | > 51
CCCCCCOc1cc(NC(=O)c2ccc(C(F)(F)F)cc2C(F)(F)F)ccc1N(C)S(C)(=O)=O |  | 30.1 | > 500 | > 17 | > 500 | > 17

Continued, in another order:

inhibition [2] | IC50 [4] [µM] | SMILES | IC50 [1] [µM] | selectivity ratio [3] | IC50 (HEK293) [µM] | selectivity ratio [5]
 | 2.08 | CN(c1ccc(NC(=O)c2cc(C(F)(F)F)cc(C(F)(F)F)c2)cc1OCc1cccc(C(F)(F)F)c1)S(=O)(=O)Cc1ccccc1 | 69.5 | 33 | 59.8 | 29
 | 15.6 | Cc1ccc(C(F)(F)F)cc1COc1cc(NC(=O)c2cc(C(F)(F)F)cc(C(F)(F)F)c2)ccc1N(C)S(C)(=O)=O | > 500 | > 32 | > 500 | > 32
 | 1.78 | CN(c1ccc(NC(=O)c2ccc(C(F)(F)F)cc2C(F)(F)F)cc1OCc1cccc(C(F)(F)F)c1)S(=O)(=O)Cc1ccccc1 | 20.5 | 12 | 176 | 99
 | > 50 | Cc1ccc(C)c(COc2cc(Nc3nccc(N)n3)ccc2N(C)S(C)(=O)=O)c1 | > 500 | > 10 | > 500 | > 10
 | 23 | CCCCCCOc1cc(NC(=O)c2cc(C(F)(F)F)cc(C(F)(F)F)c2)ccc1N(C)S(C)(=O)=O | > 500 | > 22 | > 500 | > 22
 | 7.13 | CN(c1ccc(NC(=O)c2cc(C(F)(F)F)cc(C(F)(F)F)c2)cc1OCc1ccccc1C(F)(F)F)S(=O)(=O)Cc1ccccc1 | > 500 | > 70 | > 500 | > 70
 | 10.5 | CN(c1ccc(NC(=O)c2ccc(C(F)(F)F)cc2C(F)(F)F)cc1OCc1ccccc1C(F)(F)F)S(=O)(=O)Cc1ccccc1 | 158 | 15 | > 500 | > 48
